Assay results of several laboratories.
gyrA: DNA gyrase subunit A (gyrA, Escherichia coli K-12, UniProt P0AES4)
gag-pol reverse transcriptase: Gag-Pol polyprotein, reverse transcriptase (gag-pol, Human immunodeficiency virus 1, UniProt P03366)

C[C@H]1Oc2cc(cnc2N)-c2c(nn(C)c2C#N)CN(C)C(=O)c2ccc(F)cc21
IC50 (Protein-tyrosine kinase 2-beta (PTK2B, Homo sapiens, UniProt Q14289); enzyme activity; inhibitor; radiometric): 5.9 nM

COc1ccc(S(=O)(=O)ON=C2C=C(C)C(=O)C(C)=C2)cc1
IC50 (Histone acetyltransferase p300 (EP300, Homo sapiens, UniProt Q09472); enzyme activity; inhibitor; radiometric): 128000 nM

CC(C)Oc1c(NC(=O)c2ccc(NC(=O)[C@H](CC(N)=O)NC(=O)c3ccc(NC(=O)c4ccc(C#N)c(Cl)c4)cc3)cc2)ccc(C(=O)Nc2ccc(C(=O)O)cc2)c1O
IC50 (gyrA; enzyme activity; inhibitor): 100 nM

Cc1cc(C)cc(S(=O)(=O)c2c(C(=O)NCCNS(=O)(=O)c3ccc(Br)cc3)[nH]c3ccc(Cl)cc23)c1
IC50 (gag-pol reverse transcriptase; enzyme activity; inhibitor; ELISA): 120 nM

COc1ccc2c(Oc3ccc4c(C(=O)Nc5ccccc5N)cccc4c3)ccnc2c1
IC50 (cAMP-dependent protein kinase catalytic subunit alpha (PRKACA, Homo sapiens, UniProt P17612); enzyme activity; inhibitor): > 500 nM

Cc1cc(C)cc(S(=O)(=O)c2c(C(=O)NCCNS(=O)(=O)c3cccs3)[nH]c3ccc(Cl)cc23)c1
IC50 (gag-pol reverse transcriptase; enzyme activity; inhibitor; ELISA): 140 nM

Cc1nccc2c1c(=O)n(C)c1cc(OC[C@@H](N)CC(C)C)c(C#N)cc21
IC50 (Alpha-2A adrenergic receptor (ADRA2A, Homo sapiens, UniProt P08913); cell-free assay): > 30000 nM

N#Cc1ccc(Nc2nc(N)cc(Oc3ccc(-c4ccc(C#N)cc4)c(F)c3F)n2)cc1
IC50 (gag-pol reverse transcriptase; enzyme activity; inhibitor): 30 nM

Cc1cc(C)cc(S(=O)(=O)c2c(C(=O)NCCNS(=O)(=O)c3ccc(F)cc3)[nH]c3ccc(Cl)cc23)c1
IC50 (gag-pol reverse transcriptase; enzyme activity; inhibitor; ELISA): 66 nM

CCCCN1/C(=C/C=C(Br)/C=C/C2=[N+](CCCC)c3ccc(Br)cc3C2(C)C)C(C)(C)c2cc(Br)ccc21
IC50 (Protein arginine N-methyltransferase 6 (PRMT6, Homo sapiens, UniProt Q96LA8); enzyme activity; inhibitor; radiometric): 2430 nM

N#Cc1ccc(Nc2nc(N)cc(Oc3ccc(-c4ccc(C#N)cc4)cc3F)n2)cc1
IC50 (gag-pol reverse transcriptase; enzyme activity; inhibitor): 30 nM

COc1cc(C(=O)Nc2ccc(C(=O)N[C@@H](CC(N)=O)C(=O)Nc3ccc(C(=O)Nc4ccc(C(=O)Nc5ccc(C(=O)O)cc5)c(O)c4OC(C)C)cc3)cc2)ccc1C#N
IC50 (gyrA; enzyme activity; inhibitor): 1800 nM

N#Cc1ccc(Nc2nc(N)cc(Oc3c(F)cc(-c4ccc(C#N)c(F)c4)cc3F)n2)cc1
IC50 (gag-pol reverse transcriptase; enzyme activity; inhibitor): 40 nM

Cc1cc(C)cc(S(=O)(=O)c2c(C(=O)NCCCCNS(=O)(=O)c3ccccc3F)[nH]c3ccc(Cl)cc23)c1
IC50 (gag-pol reverse transcriptase; enzyme activity; inhibitor; ELISA): 120 nM

CC(C)Oc1c(NC(=O)c2ccc(NC(=O)[C@H](CC(N)=O)NC(=O)c3ccc(NC(=O)c4ccc(C#N)c(F)c4)cc3)cc2)ccc(C(=O)Nc2ccc(C(=O)O)cc2)c1O
IC50 (gyrA; enzyme activity; inhibitor): 400 nM

Cc1cc(C)cc(S(=O)(=O)c2c(C(=O)NCCCCCNS(=O)(=O)c3cccnc3)[nH]c3ccc(Cl)cc23)c1
IC50 (gag-pol reverse transcriptase; enzyme activity; inhibitor; ELISA): 95 nM

CC(C)Oc1c(NC(=O)c2ccc(NC(=O)[C@H](CC(N)=O)NC(=O)c3ccc(NC(=O)c4ccc(C#N)nc4)cc3)cc2)ccc(C(=O)Nc2ccc(C(=O)O)cc2)c1O
IC50 (gyrA; enzyme activity; inhibitor): 500 nM

N#Cc1ccc(Nc2nc(N)cc(Oc3ccc(-c4ccc(F)cc4)cc3)n2)cc1
IC50 (gag-pol reverse transcriptase; enzyme activity; inhibitor): 200 nM
